Laboratory results: ChEMBL document CHEMBL1806353, “Synthesis of antitrypanosomal 1,2-dioxane derivatives based on a natural product scaffold” (Bioorg Med Chem Lett, 2011)

Tested on: Trypanosoma brucei brucei
Assay: Antitrypanosomal activity against blood stream form of Trypanosoma brucei brucei BF427 after 48 hrs by Alamar Blue assay
Format: functional, organism-based
Details: BF427, 48 h
Outline: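 Bloodstream-form T. b. brucei 427, starting inoculum 2 × 10³ parasites per well, exposed to 2-fold serial drug dilutions in HMI-9 with 10% FBS for 48 h at 37 °C, 5% CO₂. Final DMSO no more than 0.08%. Alamar Blue then added for a further 4 h, fluorescence read at 544/590 nm. IC50 from three biological replicates, each averaging three technical replicates.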

Question: Which IC50 does the source give for CC(C)(C)OC(=O)/C=C\[C@@H]1CC[C@@H](CC(=O)OCc2ccccc2)OO1 here?
Answer: 0.37 µM

Question: For CCOC(=O)/C=C/[C@@H]1CC[C@@H](CC(=O)OCc2ccccc2)OO1, which IC50 is on record?
Answer: 0.62 µM

Question: CC(=O)/C=C/[C@@H]1CC[C@@H](CC(=O)OCc2ccccc2)OO1 was tested. Which IC50 did it give?
Answer: 0.9 µM

Question: Which IC50 does the source give for C=C[C@@H]1CC[C@@H](CC(=O)OCc2ccccc2)OO1 here?
Answer: 3.03 µM

Question: CCOC(=O)/C=C\[C@@H]1CC[C@@H](CC(=O)OCc2ccccc2)OO1 was tested. Which IC50 did it give?
Answer: 1.35 µM

Question: With N#CC=C[C@@H]1CC[C@@H](CC(=O)OCc2ccccc2)OO1 (mixture of isomers) as the compound, how does the IC50 read?
Answer: 3.14 µM

Question: With O=C(/C=C/[C@@H]1CC[C@@H](CC(=O)OCc2ccccc2)OO1)OCc1ccccc1 as the compound, how does the IC50 read?
Answer: 0.64 µM

Question: Which IC50 does the source give for O=C(/C=C\[C@@H]1CC[C@@H](CC(=O)OCc2ccccc2)OO1)OCc1ccccc1 here?
Answer: 0.24 µM

Question: For O=C(C[C@@H]1CC[C@@H](/C=C/C(=O)c2ccccc2)OO1)OCc1ccccc1, which IC50 is on record?
Answer: 0.51 µM

Question: For N=C(N)c1ccc(OCCCCCOc2ccc(C(=N)N)cc2)cc1, which IC50 is on record?
Answer: 0.86 µM

Question: How did the IC50 turn out when CC(=O)/C=C\[C@@H]1CC[C@@H](CC(=O)OCc2ccccc2)OO1 was run?
Answer: 1.88 µM

Question: With CC(C)(C)OC(=O)/C=C/[C@@H]1CC[C@@H](CC(=O)OCc2ccccc2)OO1 as the compound, how does the IC50 read?
Answer: 0.2 µM

Question: Which IC50 does the source give for O=C(C[C@@H]1CC[C@@H](/C=C\C(=O)c2ccccc2)OO1)OCc1ccccc1 here?
Answer: 0.58 µM
